Several values for one entry are separate records, joined by “and”; a condition that tells them apart may be missing. Equal values may be shown once.

The target of experiment [1] is T1, Alpha-2A adrenergic receptor (Homo sapiens, UniProt P08913).
T1 sequence (P08913 whole entry): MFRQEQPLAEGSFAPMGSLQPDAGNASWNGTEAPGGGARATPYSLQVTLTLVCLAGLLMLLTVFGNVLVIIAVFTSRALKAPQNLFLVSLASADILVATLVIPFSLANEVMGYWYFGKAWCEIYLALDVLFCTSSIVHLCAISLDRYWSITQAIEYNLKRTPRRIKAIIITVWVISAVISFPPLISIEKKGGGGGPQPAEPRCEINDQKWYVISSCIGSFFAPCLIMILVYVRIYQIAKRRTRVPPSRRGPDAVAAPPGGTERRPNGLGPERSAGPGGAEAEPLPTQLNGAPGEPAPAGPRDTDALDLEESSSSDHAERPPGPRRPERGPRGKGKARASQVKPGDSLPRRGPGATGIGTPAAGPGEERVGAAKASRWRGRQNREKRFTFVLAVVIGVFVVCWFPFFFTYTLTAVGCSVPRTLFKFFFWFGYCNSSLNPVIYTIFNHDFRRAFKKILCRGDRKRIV
Briefly: Affinity to human Alpha-2A adrenergic receptor determined by radioligand binding techniques from chinese hamster ovary (CHO) cells. It counts as cell-based.

Experiment [2] concerns the target T2, Alpha-1D adrenergic receptor (Homo sapiens, UniProt P25100).
T2 sequence (P25100 whole entry): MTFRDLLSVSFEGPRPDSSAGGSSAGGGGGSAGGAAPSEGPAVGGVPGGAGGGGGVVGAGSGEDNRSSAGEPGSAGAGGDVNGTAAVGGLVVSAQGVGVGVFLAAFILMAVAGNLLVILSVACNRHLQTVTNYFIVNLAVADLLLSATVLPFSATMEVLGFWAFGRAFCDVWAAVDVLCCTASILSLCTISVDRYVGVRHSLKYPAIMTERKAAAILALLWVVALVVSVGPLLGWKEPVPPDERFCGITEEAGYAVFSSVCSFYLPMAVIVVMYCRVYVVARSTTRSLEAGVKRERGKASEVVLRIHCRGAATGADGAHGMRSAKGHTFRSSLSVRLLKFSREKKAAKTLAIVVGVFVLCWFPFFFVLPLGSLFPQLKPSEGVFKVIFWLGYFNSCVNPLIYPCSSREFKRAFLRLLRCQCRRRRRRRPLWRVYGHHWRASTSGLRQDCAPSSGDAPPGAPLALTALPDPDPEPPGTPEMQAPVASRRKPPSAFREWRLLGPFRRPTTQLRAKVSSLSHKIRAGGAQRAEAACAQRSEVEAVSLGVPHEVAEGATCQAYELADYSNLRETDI
Nature of the experiment: Affinity to human Alpha-1D adrenergic receptor determined by radioligand binding techniques from rat-1 fibroblasts membranes.

The target of experiment [3] is T2, Alpha-1D adrenergic receptor. Briefly: Agonist potency at Alpha-1D adrenergic receptor assayed in rat-1 fibroblasts expressing human Alpha-1D adrenergic receptor. Format: functional. In outline:
(§1)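 Rat-1 fibroblasts expressing human α1a/α1b/α1d, grown in DMEM with 10% heat-inactivated FBS and 0.6 mg/mL G418, plated 6000 cells/well and cultured 48 h at 37 °C. Loaded 2 h at 37 °C with Calcium Green (4 μM), 0.2% pluronic acid and 2.5 mM probenecid in HEPES buffer pH 7.4. FLIPR read at room temperature: 10 s baseline, then 50 s after compound. 11-point curves as % of 40 μM phenylephrine response, top concentration typically 5 μM.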

Experiment [4] has as its target T3, Alpha-1A adrenergic receptor (Homo sapiens, UniProt P35348).
T3 sequence (P35348 whole entry): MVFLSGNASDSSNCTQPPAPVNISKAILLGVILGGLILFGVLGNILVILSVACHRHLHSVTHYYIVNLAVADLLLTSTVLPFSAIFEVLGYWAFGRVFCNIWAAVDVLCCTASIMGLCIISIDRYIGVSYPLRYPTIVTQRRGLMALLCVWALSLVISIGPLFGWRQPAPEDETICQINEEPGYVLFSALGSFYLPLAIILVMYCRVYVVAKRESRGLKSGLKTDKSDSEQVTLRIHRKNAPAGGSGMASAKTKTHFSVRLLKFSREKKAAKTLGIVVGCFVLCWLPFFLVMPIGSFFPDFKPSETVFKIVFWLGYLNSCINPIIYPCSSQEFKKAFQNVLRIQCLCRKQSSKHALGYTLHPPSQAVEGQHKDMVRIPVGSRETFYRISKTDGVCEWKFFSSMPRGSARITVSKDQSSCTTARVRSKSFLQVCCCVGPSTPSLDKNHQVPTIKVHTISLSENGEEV
Nature of the experiment: Agonist potency at Alpha-1 adrenergic receptor assayed in rat-1 fibroblasts expressing human Alpha-1 adrenergic receptor. It counts as functional. In outline: as §1

For experiment [5], the target named is T4, Alpha-2A adrenergic receptor (Homo sapiens) (UniProt P08913).
T4 sequence (whole entry): T1 sequence (P08913 whole entry)
Briefly: Efficacy as percentage of the maximal effect observed for nonselective agonist UK-14304 in CHO cells expressing human Alpha-2A adrenergic receptor. Format: functional, cell-based.

Experiment [6] deals with T3, Alpha-1A adrenergic receptor. Nature of the experiment: Affinity to Alpha-1 adrenergic receptor determined by radioligand binding techniques from rat-1 fibroblasts membranes.
Experiment [7] deals with T5, Alpha-1B adrenergic receptor (Homo sapiens, UniProt P35368).
T5 sequence (P35368 whole entry): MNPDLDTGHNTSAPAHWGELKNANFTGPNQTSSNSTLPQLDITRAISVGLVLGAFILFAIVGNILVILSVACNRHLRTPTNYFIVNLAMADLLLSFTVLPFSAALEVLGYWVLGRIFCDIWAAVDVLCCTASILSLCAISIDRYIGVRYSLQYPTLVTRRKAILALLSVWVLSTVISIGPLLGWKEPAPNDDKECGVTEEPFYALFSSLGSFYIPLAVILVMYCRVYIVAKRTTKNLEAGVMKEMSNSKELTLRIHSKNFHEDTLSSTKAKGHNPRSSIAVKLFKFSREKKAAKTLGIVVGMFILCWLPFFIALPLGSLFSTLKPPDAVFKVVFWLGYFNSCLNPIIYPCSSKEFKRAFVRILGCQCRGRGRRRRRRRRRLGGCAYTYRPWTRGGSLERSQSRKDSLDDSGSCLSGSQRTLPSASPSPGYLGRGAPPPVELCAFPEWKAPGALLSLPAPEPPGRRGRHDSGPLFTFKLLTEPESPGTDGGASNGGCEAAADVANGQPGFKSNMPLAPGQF
Nature of the experiment: Affinity to human Alpha-1B adrenergic receptor determined by radioligand binding techniques from rat-1 fibroblasts membranes.

For experiment [8], the target named is T6, Alpha-2C adrenergic receptor (Homo sapiens) (UniProt P18825).
T6 sequence (whole entry): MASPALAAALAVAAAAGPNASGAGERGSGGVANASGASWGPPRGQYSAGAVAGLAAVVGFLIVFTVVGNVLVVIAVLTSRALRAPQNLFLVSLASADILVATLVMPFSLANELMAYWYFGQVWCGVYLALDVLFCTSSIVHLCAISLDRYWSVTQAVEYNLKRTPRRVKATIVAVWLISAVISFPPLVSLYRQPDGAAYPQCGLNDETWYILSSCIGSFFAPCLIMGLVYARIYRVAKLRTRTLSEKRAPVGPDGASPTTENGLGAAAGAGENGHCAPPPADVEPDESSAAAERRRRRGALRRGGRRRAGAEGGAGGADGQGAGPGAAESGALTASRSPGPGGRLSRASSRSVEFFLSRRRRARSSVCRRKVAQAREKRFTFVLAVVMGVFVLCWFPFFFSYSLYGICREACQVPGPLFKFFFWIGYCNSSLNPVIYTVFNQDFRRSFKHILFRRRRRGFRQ
Nature of the experiment: Efficacy as percentage of the maximal effect observed for nonselective agonist UK-14304 in CHO cells expressing human Alpha-2C adrenergic receptor. It counts as functional, cell-based.

The target of experiment [9] is T7, Alpha-2C adrenergic receptor (Homo sapiens, UniProt P18825).
T7 sequence (P18825 whole entry): T6 sequence (whole entry)
Briefly: Affinity to human Alpha-2C adrenergic receptor determined by radioligand binding techniques from chinese hamster ovary (CHO) cells. Format: cell-based.

In experiment [10] the target is T5, Alpha-1B adrenergic receptor. Briefly: Agonist potency at Alpha-1B adrenergic receptor expressed in rat-1 fibroblasts. Format: functional.
Experiment [11] addresses T1, Alpha-2A adrenergic receptor. Briefly: Agonist potency at Alpha-2A stably expressed in CHO cells. Format: functional, cell-based.
Experiment [12] addresses T7, Alpha-2C adrenergic receptor. Briefly: Agonist potency at Alpha-2C adrenergic receptor assayed in CHO cells expressing human Alpha-2C adrenergic receptor. It counts as functional, cell-based.
Experiment [13] addresses T8, Alpha-1A adrenergic receptor (Homo sapiens) (UniProt P35348).
T8 sequence (whole entry): T3 sequence (P35348 whole entry)
Briefly: Efficacy as % of the maximal effect observed for nonselective agonist phenylephrine in rat-1 fibroblasts expressing human Alpha-1 adrenergic receptor. Format: functional. In outline:
as §1

For experiment [14], the target named is T9, Alpha-2B adrenergic receptor (Homo sapiens, UniProt P18089).
T9 sequence (P18089 whole entry): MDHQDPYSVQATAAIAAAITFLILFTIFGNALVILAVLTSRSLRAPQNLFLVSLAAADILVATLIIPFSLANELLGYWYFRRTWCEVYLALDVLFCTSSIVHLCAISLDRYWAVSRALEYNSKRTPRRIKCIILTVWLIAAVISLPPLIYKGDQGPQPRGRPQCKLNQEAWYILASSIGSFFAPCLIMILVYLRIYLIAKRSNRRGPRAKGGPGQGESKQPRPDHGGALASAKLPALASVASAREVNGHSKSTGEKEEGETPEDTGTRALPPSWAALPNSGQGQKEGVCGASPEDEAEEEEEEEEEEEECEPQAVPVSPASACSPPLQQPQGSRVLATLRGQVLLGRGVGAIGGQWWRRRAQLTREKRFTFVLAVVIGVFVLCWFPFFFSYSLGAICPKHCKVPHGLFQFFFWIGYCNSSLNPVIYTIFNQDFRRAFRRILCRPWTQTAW
Nature of the experiment: Affinity to human Alpha-2B adrenergic receptor determined by radioligand binding techniques from chinese hamster ovary (CHO) cells. It counts as cell-based.

As for `O=S1(=O)CCCc2cccc(NCC3=NCCN3)c21`, the Ki in [1] was 0.794 µM; in [2] it was over 15.8 µM; in experiment [6] it was 0.617 µM; in experiment [7], 2.14 µM; in [9] it was 2.69 µM. Moreover, the EC50 is over 100 µM in experiment [3]; over 100 µM in [4]; over 100 µM in experiment [10]; over 10 µM in [11]; 6.31 µM in experiment [12]. Further, the figures for the Max in experiment [5] and in experiment [8] were 29% and 69%, respectively.
Turning to `COc1ccc(S(C)(=O)=O)c(NCC2=NCCN2)c1`, the Ki in experiment [1] was 3.63 µM; in [2] it was 7.59 µM; in [6], 1.62 µM; in [14], over 6.31 µM; in [7], 4.57 µM; in experiment [9], over 5.01 µM. Also, the EC50 in experiment [3] was over 100 µM; in [4] it was 0.0141 µM; in experiment [10], over 100 µM; in [11] it was > 10 µM and 3.31 µM. The Max in [13] worked out at 102%; in experiment [5], 16%; in [8], 49%.
For `CS(=O)(=O)Nc1ccc(F)c([C@@H](O)CN)c1` [NS-49], the EC50 in experiment [3] is over 100 µM; in experiment [4], 0.158 µM; in experiment [10] it was over 100 µM; in [11], over 10 µM; in [12], 2 µM. The values for the Max in [13], in experiment [5] and in experiment [8] were 109%, 34% and 87%, respectively. Further, the figures for the inhibitory constant (Ki) in experiment [6] and in experiment [7] were 1.12 µM and 11.2 µM, respectively.
As to `Cc1cc(C(C)(C)C)c(O)c(C)c1CC1=NCCN1`, the Max in experiment [5] was determined as 88%.
